Measurements taken from paper PMC6976987 (Molecular Genetics and Metabolism Reports, 2020).

Tests used:
[1] = Safety assessments; format: in vivo, human; conditions: concomitant dosing with eliglustat, N = 33
Outline: (§1)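 Open-label study in healthy adults. Safety was monitored after a single dose (Day 1), during multiple doses alone (Days 2–8), and during co-dosing (Days 9–15 with the CYP3A/P-gp inhibitor; Days 9–18 with the CYP2D6 inhibitor). Measures: treatment-emergent AEs, clinical labs, vital signs, physical exams, 12-lead ECG, 12 h continuous telemetry. An AE counted as treatment-related if possibly, probably or definitely related to study drug.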

[2] = Safety assessments; format: in vivo, human
Outline: as §1

Structure (SMILES) | subjects reporting AEs related to ketoconazole [1] [%] | subjects reporting AEs related to paroxetine ([2]; concomitant dosing with eliglustat, N = 35) [%] | subjects with moderate clinically significant increases in blood pressure ([2]; concomitant dosing, deemed probably related to paroxetine) [%]
CC(=O)N1CCN(c2ccc(OCC3COC(Cn4ccnc4)(c4ccc(Cl)cc4Cl)O3)cc2)CC1 (stereo not drawn) [ketoconazole] | 33.3 | – | –
Fc1ccc([C@@H]2CCNC[C@H]2COc2ccc3c(c2)OCO3)cc1 [paroxetine] | – | 71.4 | 17.1
